A number with no mark means an inactive call. Records with an inconclusive call do not appear. Active and inactive are the calls of the source.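 Rule for the calls, unless noted: active = viability increase at or above a cutoff of the median across tested compounds plus 3 SD (cut at about 8.5% in these data, passing the limit was not always enough); inconclusive = some gains above the cutoff, reason not given; inactive = the rest.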
Tests used:
[1] = S. cerevisiae growth inhibition in permissive medium (OD615), pilot counter-assay for S. cerevisiae lifespan shortening project, permissive growth control (AID 705;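 active = growth inhibition above 25% in both replicates, a cutoff set 3 SD above the mean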); conditions: OD615, 24 h, at 10 µM, stronger effect = higher value
Summary of the method: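 Test system: Saccharomyces cerevisiae strain carrying genetically modified DeaD replicative-lifespan system; buffer or medium: SC raffinose/galactose permissive medium; dosing: one dose 10 µM, DMSO 0.25% final; times: 24 h exposure, 30 °C; measured by: OD at 615 nm; read-out basis: growth inhibition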

[2] = S. cerevisiae growth inhibition in restrictive medium, OD615, pilot screen, restrictive growth control, yeast lifespan reduction project (AID 706;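 active = growth inhibition above a set limit, 3 SD over mean compound inhibition, in both replicates, cut at about 43% in these data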;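 note: modified DeaD lifespan yeast strain shifted to restrictive glucose medium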); conditions: OD615, 48 h, at 10 µM, stronger effect = higher value
Summary of the method: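 material = engineered S. cerevisiae DeaD strain | buffer or medium = glucose-based CSMM-D restrictive medium | dosing = one concentration, 10 µM final, 0.25% DMSO | schedule = 4 h pre-growth plus 48 h compound exposure, 30 °C | detection = OD615 absorbance reading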

[3] = doxorubicin toxicity protection in MRP-1 cells – H69AR cells, CellTiter-Glo, duplicate, MRP-1 activator project, pilot screen (AID 807); conditions: H69AR viability with doxorubicin, CellTiter-Glo luminescence; at 10 µM; stronger effect = higher value;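 note: compound pretreatment 18-22 h then 72 h combined with doxorubicin; 0% = doxorubicin alone and 100% = vehicle without doxorubicin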
[4] = viability of HCT116 without oncogenic beta-catenin – human colon tumor cells, pilot screen (AID 823;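 active = cell viability at or below a set limit in both duplicate runs, the limit being the all-compound median minus 4 SD, cut at about 23% in these data, passing the limit was not always enough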;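 note: 0% = wells killed by 20 µM Hyamine and 100% = untreated DMSO cell wells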); conditions: HCT116 beta-catenin knockout viability, CellTiter-Glo, 60 h; at 10 µM; stronger effect = lower value
[5] = viability of PTEN-null HCT116 cells – cell-based, HCT116 clonal line, CellTiter-Glo, pilot screen (AID 824;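 active = viability at or below 27.92% in each of two runs, the all-compound median minus 4 SD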;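 note: 0% = 20 µM Hyamine control and 100% = vehicle cell control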); conditions: HCT116 PTEN-deleted viability, 60 h, at 10 µM, stronger effect = lower value
[6] = RAM pathway blockade in budding yeast – dse1pr::URA3 reporter, 5-FOA selection, pilot screen (AID 869;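 active = inhibition over a set limit, the all-compound mean plus 3 SD, in both replicate runs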;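 note: 0% = DMSO wells with no growth and 100% = 10 µM 1-NA-PP1 with full growth; RAM network block rescues cells from 5-FOA so hits raise OD615 growth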); conditions: S. cerevisiae dse1pr::URA3 5-FOA growth, OD615, 2 d; at 10 µM; stronger effect = higher value; strain carries analog-sensitive mutant Cbk1 kinase
[7] = RAM signaling pathway blockade in yeast – S. cerevisiae, Pdr1DBD-CYC8 efflux-inhibited sensitized strain, primary screen (AID 1298;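 active = RAM network inhibition above 8.4% in each of two replicates, 3 SD over the compound average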;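 note: 0% = DMSO untreated cells without growth and 100% = 10 µM 1-NA-PP1 full growth; higher means more yeast growth rescued from 5-FOA killing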); conditions: S. cerevisiae cbk1-as DSE1-URA3 strain, 5-FOA growth OD615, 2 d; at 50 µM; stronger effect = higher value

CCOC(=O)C1CCCN(C(=O)Cc2c(C(=O)O)[nH]c3ccccc23)C1 (centres undefined)
growth inhibition [1]: -7.59% | growth inhibition [2]: -0.39% | viability increase [3]: -0.1% | viability [4]: 97.3% | viability [5]: 96.9% | inhibition [6]: 0.53% | RAM network inhibition [7]: 3.59%

CCC(=O)Nc1ccc(C(=O)n2nc(C)cc2C)cc1
growth inhibition [1]: 15.8% | growth inhibition [2]: 7.33% | viability increase [3]: -2.24% | viability [4]: 103% | viability [5]: 98.9% | inhibition [6]: 1.12% | RAM network inhibition [7]: -0.72%

CCN(CCC(=O)Nc1cc(OC)cc(OC)c1)Cc1ccccc1
growth inhibition [1]: 1.21% | growth inhibition [2]: -14.7% | viability increase [3]: -2.96% | viability [4]: 84.4% | viability [5]: 85.8% | inhibition [6]: 2.68% | RAM network inhibition [7]: 3.12%

CCOC(=O)N1CCN(C(=O)C2CCN(C(=O)c3cc4sccc4n3CC)CC2)CC1
growth inhibition [1]: -16.3% | growth inhibition [2]: -18.7% | viability increase [3]: -3.05% | viability [4]: 91.7% | viability [5]: 98.9% | inhibition [6]: 0.825% | RAM network inhibition [7]: 3.06%

Cc1cccn2c(=O)c3cc(C(=O)NCCN4CCOCC4)c(=N)n(CCc4ccccc4)c3nc12
growth inhibition [1]: -0.895% | growth inhibition [2]: -4.73% | viability increase [3]: -5.8% | viability [4]: 5.75% (active) | viability [5]: 12.8% (active) | inhibition [6]: 1.02% | RAM network inhibition [7]: 2.73%

O=C1NCC2=C1C(c1ccc(Br)cc1)Nc1ccccc1N2 (centres undefined)
growth inhibition [1]: -14.3% | growth inhibition [2]: -0.565% | viability increase [3]: 0.99% | viability [4]: 106% | viability [5]: 96.1% | inhibition [6]: -0.645% | RAM network inhibition [7]: -2.69%

Nc1cccc(-n2nncc2-c2ccc(Cl)cc2)c1
growth inhibition [1]: -6.67% | growth inhibition [2]: -5.47% | viability increase [3]: -1.43% | viability [4]: 99.3% | viability [5]: 91.8% | inhibition [6]: 1.98% | RAM network inhibition [7]: 3.64%

COc1cc2c(cc1OC)C(COc1ccc3c(C)cc(=O)oc3c1)N(C(=O)c1ccco1)CC2 (centres undefined)
growth inhibition [1]: -1.62% | growth inhibition [2]: -3.73% | viability increase [3]: -4.63% | viability [4]: 91.8% | viability [5]: 87.8% | inhibition [6]: 1.6% | RAM network inhibition [7]: 4.74%

CCOC(=O)c1cccc(NC(=O)CNC(=O)C2CCCCC2)c1
growth inhibition [1]: 3.97% | growth inhibition [2]: 2.92% | viability increase [3]: -0.32% | viability [4]: 96.1% | viability [5]: 99.2% | inhibition [6]: 0.655% | RAM network inhibition [7]: -0.72%

COCCN1C(=O)c2oc3ccccc3c(=O)c2C1c1ccc(O)c(OC)c1 (centres undefined)
growth inhibition [1]: -9.35% | growth inhibition [2]: -0.41% | viability increase [3]: -3.27% | viability [4]: 97.5% | viability [5]: 93.2% | inhibition [6]: 0.49% | RAM network inhibition [7]: 8.37%

C=CCn1c(=O)c(C(=O)Nc2ccccc2OC)c(O)c2ccccc21
growth inhibition [1]: 1.44% | growth inhibition [2]: -2.46% | viability increase [3]: -2.69% | viability [4]: 104% | viability [5]: 90.1% | inhibition [6]: 2.31% | RAM network inhibition [7]: 1.39%

CCOC(=O)N1CCC(Nc2ccc3nnc(-c4ccccc4)n3n2)CC1
growth inhibition [1]: 12.3% | growth inhibition [2]: 29.3% | viability increase [3]: -6.99% | viability [4]: 69.4% | viability [5]: 66% | inhibition [6]: -0.975% | RAM network inhibition [7]: 2.57%

O=c1nc2n(c3sc4c(c13)CCC4)Cc1ccccc1-2
growth inhibition [1]: -15.5% | growth inhibition [2]: -9.3% | viability increase [3]: -2.14% | viability [4]: 94.2% | viability [5]: 100% | inhibition [6]: 1.48% | RAM network inhibition [7]: 1.43%

CN(C)S(=O)(=O)c1ccc(C(=O)OCCCN=C2NS(=O)(=O)c3ccccc32)cc1
growth inhibition [1]: -13% | growth inhibition [2]: -15.2% | viability increase [3]: 0.05% | viability [4]: 109% | viability [5]: 102% | inhibition [6]: 0.955% | RAM network inhibition [7]: 2.94%

CN(C)c1ccc(CN2CCCCCC2)cc1
growth inhibition [1]: -3.95% | growth inhibition [2]: -24.5% | viability increase [3]: -2% | viability [4]: 87% | viability [5]: 88.1% | inhibition [6]: 0.44% | RAM network inhibition [7]: 0.1%

COc1ccc(NC(=O)C2CCCN(S(=O)(=O)c3cccc4cccnc34)C2)cc1 (centres undefined)
growth inhibition [1]: -12.6% | growth inhibition [2]: 4.72% | viability increase [3]: -0.46% | viability [4]: 88.2% | viability [5]: 85.5% | inhibition [6]: 2.36% | RAM network inhibition [7]: 6.27%

CCOc1ccc(-c2nc(-c3ccccc3)no2)cc1OCC
growth inhibition [1]: -16.6% | growth inhibition [2]: -29.6% | viability increase [3]: 2.12% | viability [4]: 106% | viability [5]: 91% | inhibition [6]: 3.66% | RAM network inhibition [7]: 5.86%

CC(=O)Nc1ccc(S(=O)(=O)N2CCN(c3cc(C)ccc3C)CC2)cc1
growth inhibition [1]: -14.3% | growth inhibition [2]: -36% | viability increase [3]: -0.32% | viability [4]: 85.7% | viability [5]: 79.3% | inhibition [6]: 3.58% | RAM network inhibition [7]: 0.1%

Cn1c(=O)c2cc(S(=O)(=O)NC(C(=O)Nc3cccnc3)c3ccccc3)ccc2n(C)c1=O (centres undefined)
growth inhibition [1]: -3.52% | growth inhibition [2]: -1.8% | viability increase [3]: -2.15% | viability [4]: 99% | viability [5]: 91.9% | inhibition [6]: 1.96% | RAM network inhibition [7]: 0.58%

COc1ccc(S(=O)(=O)N2CCC(C(=O)N3CCOCC3)CC2)cc1OC
growth inhibition [1]: -15.4% | growth inhibition [2]: -6.63% | viability increase [3]: -0.87% | viability [4]: 91.5% | viability [5]: 94.8% | inhibition [6]: 0.825% | RAM network inhibition [7]: 2.43%

Cc1ccc(N2C(=O)c3ccc(C(=O)N4CCN(c5ccccc5F)CC4)cc3C2=O)cc1
growth inhibition [1]: -4.5% | growth inhibition [2]: -2.21% | viability increase [3]: -1.97% | viability [4]: 90.5% | viability [5]: 90% | inhibition [6]: 1.33% | RAM network inhibition [7]: 4.71%

O=C(Cn1c(=O)oc2cc(S(=O)(=O)N3CCCCCC3)ccc21)NC1CCCCCCC1
growth inhibition [1]: -9.87% | growth inhibition [2]: -14.8% | viability increase [3]: -7.86% | viability [4]: 95.2% | viability [5]: 88.5% | inhibition [6]: 4.98% | RAM network inhibition [7]: 10.5%

CCCCNC(=O)CCCn1c(=O)[nH]c2ccc(Br)cc2c1=O
growth inhibition [1]: -13% | growth inhibition [2]: -18% | viability increase [3]: -0.78% | viability [4]: 97.9% | viability [5]: 92.7% | inhibition [6]: 0.635% | RAM network inhibition [7]: 1.08%

Cc1cccc(NC(=O)c2ccc(S(=O)(=O)N(C)C)cc2)c1
growth inhibition [1]: -8.26% | growth inhibition [2]: -8.44% | viability increase [3]: -3.61% | viability [4]: 106% | viability [5]: 100% | inhibition [6]: 2.24% | RAM network inhibition [7]: 1.69%

O=C(O)c1ccc(Cl)c2c1C1C=CCC1C(c1ccccn1)N2 (centres undefined)
growth inhibition [1]: -7.86% | growth inhibition [2]: 8.06% | viability increase [3]: -2.57% | viability [4]: 98.3% | viability [5]: 94.6% | inhibition [6]: 2.31% | RAM network inhibition [7]: 1.25%

O=C(Cn1c(-c2cncs2)nc2ccccc21)NCCc1ccccc1
growth inhibition [1]: -6.77% | growth inhibition [2]: -8.58% | viability increase [3]: -2.77% | viability [4]: 99.6% | viability [5]: 92.7% | inhibition [6]: 1.25% | RAM network inhibition [7]: 4.43%

Cc1ccc(-c2nc(-c3ccccc3)no2)c(Cl)c1
growth inhibition [1]: -6.6% | growth inhibition [2]: -11.1% | viability increase [3]: -4.72% | viability [4]: 78.9% | viability [5]: 78% | inhibition [6]: 3.96% | RAM network inhibition [7]: 3.45%

O=C1CC(NCc2ccc3c(c2)OCO3)C(=O)N1CCc1ccccc1 (centres undefined)
growth inhibition [1]: -16% | growth inhibition [2]: -11.1% | viability increase [3]: -2.06% | viability [4]: 102% | viability [5]: 104% | inhibition [6]: 1.88% | RAM network inhibition [7]: 0.51%

Cc1cc(C)c(NC(=O)c2ccc(S(=O)(=O)N3CCOCC3)cc2)c(C)c1
growth inhibition [1]: -9.41% | growth inhibition [2]: -8.03% | viability increase [3]: -2.1% | viability [4]: 101% | viability [5]: 98.1% | inhibition [6]: 0.57% | RAM network inhibition [7]: 0.69%

CCc1ccc(-n2c(O)cnc2Nc2nc(C)cc(C)n2)cc1
growth inhibition [1]: -7.38% | growth inhibition [2]: -12.2% | viability increase [3]: 1.61% | viability [4]: 103% | viability [5]: 103% | inhibition [6]: 0.325% | RAM network inhibition [7]: 3.23%

Cn1c(NC(=O)C2CCCC2)cc(=O)n(C)c1=O
growth inhibition [1]: 0.48% | growth inhibition [2]: -4.17% | viability increase [3]: -0.06% | viability [4]: 105% | viability [5]: 95.4% | inhibition [6]: 0.58% | RAM network inhibition [7]: -1.4%

Cc1c(C(=O)O)oc2ccc(S(=O)(=O)N3CCCCC3C(=O)O)cc12 (centres undefined)
growth inhibition [1]: 4.47% | growth inhibition [2]: -3.15% | viability increase [3]: -0.18% | viability [4]: 97.1% | viability [5]: 101% | inhibition [6]: 1.12% | RAM network inhibition [7]: 5.52%

Reference: PubChem BioAssay
